Measured values published in ChEMBL document CHEMBL3808340, “Development of Novel 1,2,3,4-Tetrahydroquinoline Scaffolds as Potent NF-κB Inhibitors and Cytotoxic Agents” (ACS Med Chem Lett, 2016).

Tests used:
[1] = Cytotoxicity against human PC3 cells after 72 hrs by sulforhodamine B assay; type: functional; conditions: PC-3, 72 h
Method in brief: (§1)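 Sulforhodamine B staining following the NCI (USA) protocol was used to estimate cell number indirectly in six human cancer lines. GI50 is the concentration giving a 50% decrease in net cell growth, reported as the mean of three experiments.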

[2] = Cytotoxicity against human NUGC3 cells after 72 hrs by sulforhodamine B assay; type: functional; conditions: NUGC-3, 72 h; method in brief: as §1
[3] = Cytotoxicity against human HCT15 cells after 72 hrs by sulforhodamine B assay; type: functional; conditions: HCT-15, 72 h; method in brief: as §1
NCI-H23 = test: Cytotoxicity against human NCI-H23 cells after 72 hrs by sulforhodamine B assay; type: functional; conditions: NCI-H23, 72 h; method in brief: as §1
ACHN = test: Cytotoxicity against human ACHN cells after 72 hrs by sulforhodamine B assay; type: functional; method in brief: as §1
MDA-MB-231 = test: Cytotoxicity against human MDA-MB-231 cells after 72 hrs by sulforhodamine B assay; type: functional; conditions: MDA-MB-231, 72 h; method in brief: as §1
RAW264.7 = test: Inhibition of LPS-induced NFkappaB (unknown origin) transcriptional activity expressed in mouse RAW264.7 cells at 100 uM incubated for 16 hrs by SEAP based reporter gene assay relative to control; type: cell-based
[4] = Inhibition of LPS-induced NFkappaB (unknown origin) transcriptional activity expressed in mouse RAW264.7 cells incubated for 16 hrs by SEAP based reporter gene assay; type: cell-based; conditions: RAW264.7, 16 h
Homo sapiens [5] = species on record: Homo sapiens; test: Potency index, ratio of KL-1156 IC50 to compound IC50 for LPS-induced NFkappaB (unknown origin) transcriptional activity expressed in mouse RAW264.7 cells; type: cell-based
Homo sapiens [6] = species on record: Homo sapiens; test: Potency index, ratio of PDTC IC50 to compound IC50 for LPS-induced NFkappaB (unknown origin) transcriptional activity expressed in mouse RAW264.7 cells; type: cell-based

| SMILES | GI50 [1] [µM] | GI50 [2] [µM] | GI50 [3] [µM] | GI50 (NCI-H23) [µM] | GI50 (ACHN) [µM] | GI50 (MDA-MB-231) [µM] | inhibition (RAW264.7) [%] | IC50 [4] [µM] | Ratio IC50 (Homo sapiens [5]) | Ratio IC50 (Homo sapiens [6]) |
| --- | --- | --- | --- | --- | --- | --- | --- | --- | --- | --- |
| COc1ccc(NC(=O)C2CCc3ccccc3N2)cc1 (stereo not given) | 56.9 | 51.9 | 50.2 | 55.7 | 38 | 51.4 | > 100 | 34 |  |  |
| O=C(Nc1ccccc1O)C1CCc2ccccc2N1C(=O)c1ccccc1Cl (stereo not given) | 60 | 36.8 | 44.9 | 46.9 | 44.2 | 47.4 | 78 | 20 |  |  |
| COc1ccc(NC(=O)c2ccc3ccccc3n2)cc1 |  |  |  | 7.65 |  |  |  |  |  |  |
| CC(=O)N1c2ccccc2CCC1C(=O)Nc1ccccc1C(F)(F)F (stereo not given) | > 80 | > 80 | > 80 | > 80 | > 80 | > 80 | 32 |  |  |  |
| O=C(Nc1ccccc1)C1CCc2ccccc2N1 (stereo not given) | 110 | 59 | 109 | 97.1 | 72.9 | 108 | 85 | 60 |  |  |
| O=C(Nc1ccccc1C(F)(F)F)C1CCc2ccccc2N1C(=O)c1cccc(Cl)c1 (stereo not given) | 0.729 | 0.754 | 0.797 | 0.292 | 0.526 | 0.288 | 90 | 0.7 | 75 | 53 |
| O=C(Nc1ccccc1)c1ccc2ccccc2n1 |  |  |  | 108 |  |  |  |  |  |  |
| O=C(Nc1ccc(C(F)(F)F)cc1)C1CCc2ccccc2N1 (stereo not given) | 20.3 | 18.6 | 17.6 | 25.8 | 25 | 24.2 | 79 | 68 |  |  |
| S=C(S)N1CCCC1 [PYRROLIDINE DITHIOCARBAMATE] |  |  |  |  |  |  |  | 37.2 |  |  |
| CCCCCCCCC(=O)N1c2ccccc2CCC1C(=O)Nc1ccccc1O (stereo not given) | 45.2 | 31.1 | 38.4 | 55.8 | 65 | 54.3 | 22 |  |  |  |
| O=C(Nc1cc(C(F)(F)F)cc(C(F)(F)F)c1)C1CCc2ccccc2N1C(=O)c1ccccc1Cl (stereo not given) | 8.04 | 1.93 | 4.05 | 2.08 | 4.7 | 5.25 | 90 | 23 |  |  |
| O=C(Nc1ccccc1C(F)(F)F)C1CCc2ccccc2N1C(=O)c1ccc(Cl)cc1 (stereo not given) | 0.786 | 0.551 | 0.839 | 0.307 | 0.824 | 0.533 | 92 | 2.7 | 19 | 13 |
| O=C(Nc1cc(C(F)(F)F)cc(C(F)(F)F)c1)C1CCc2ccccc2N1C(=O)c1cccc(Cl)c1 (stereo not given) | 1.05 | 0.56 | 0.625 | 0.42 | 0.813 | 1.19 | 68 | 27 |  |  |
| CCCC(=O)N1c2ccccc2CCC1C(=O)Nc1ccccc1C(F)(F)F (stereo not given) | > 70 | > 70 | > 70 | > 70 | > 70 | > 70 | 51 | 95 |  |  |
| COc1cc2c(cc1O)CCC(C(=O)Nc1ccccc1)O2 (stereo not given) |  |  |  |  |  |  | 72 | 53 |  |  |
| O=C(Nc1ccccc1O)c1ccc2ccccc2n1 |  |  |  | 87.5 |  |  |  |  |  |  |
| O=C(Nc1cc(C(F)(F)F)cc(C(F)(F)F)c1)c1ccc2ccccc2n1 |  |  |  | 1.44 |  |  |  |  |  |  |
| CCCCCCCCC(=O)N1c2ccccc2CCC1C(=O)Nc1cc(C(F)(F)F)cc(C(F)(F)F)c1 (stereo not given) | 7.43 | 2.23 | 4.97 | 3.23 | 4.52 | 7.53 | 58 | 51 |  |  |
| COc1cccc2c1C(=O)c1c(O)c3c(c(O)c1C2=O)C[C@@](O)(C(=O)CO)C[C@@H]3O[C@H]1C[C@H](N)[C@H](O)[C@H](C)O1 [DOXORUBICIN] | 0.0923 | 0.125 | 0.0854 | 0.0726 | 0.0995 | 0.112 |  |  |  |  |
| O=C(Nc1cc(C(F)(F)F)cc(C(F)(F)F)c1)C1CCc2ccccc2N1 (stereo not given) | 8.12 | 8.76 | 8.7 | 8.41 | 8.19 | 8.27 | > 100 | 26 |  |  |

| SMILES | GI50 [1] [µM] | GI50 [2] [µM] | GI50 [3] [µM] | GI50 (NCI-H23) [µM] | GI50 (ACHN) [µM] | GI50 (MDA-MB-231) [µM] | inhibition (RAW264.7) [%] | IC50 [4] [µM] | Ratio IC50 (Homo sapiens [5]) | Ratio IC50 (Homo sapiens [6]) |
| --- | --- | --- | --- | --- | --- | --- | --- | --- | --- | --- |
| CCC(=O)N1c2ccccc2CCC1C(=O)Nc1cc(C(F)(F)F)cc(C(F)(F)F)c1 (stereo not given) | 8.54 | 7.22 | 7.62 | 7.82 | 7.72 | 7.28 | 91 | 20 |  |  |
| O=C(Nc1ccccc1O)C1CCc2ccccc2N1 (stereo not given) | 4.31 | 2.68 | 5.61 | 2.23 | 3.99 | 5.26 | 57 | 83 |  |  |
| O=C(Nc1ccc(C(F)(F)F)cc1)c1ccc2ccccc2n1 |  |  |  | > 90 |  |  |  |  |  |  |
| CC(=O)N1c2ccccc2CCC1C(=O)Nc1cc(C(F)(F)F)cc(C(F)(F)F)c1 (stereo not given) | > 70 | > 70 | > 70 | > 70 | > 70 | > 70 | 85 | 23 |  |  |
| O=C(Nc1ccc(O)cc1)C1CCc2ccccc2N1 (stereo not given) | > 100 | > 100 | > 100 | > 100 | > 100 | > 100 | 64 | 65 |  |  |
| CCCC(=O)N1c2ccccc2CCC1C(=O)Nc1ccccc1O (stereo not given) | 72.5 | 35.4 | 58.3 | 43.1 | 50.6 | 38 | 41 |  |  |  |
| O=C(Nc1cc(C(F)(F)F)cc(C(F)(F)F)c1)C1CCc2ccccc2N1C(=O)c1ccc(Cl)cc1 (stereo not given) | 4.23 | 1.66 | 2.22 | 0.889 | 2.57 | 2 | 92 | 20 |  |  |
| CCCCCCCCC(=O)N1c2ccccc2CCC1C(=O)Nc1ccccc1C(F)(F)F (stereo not given) | 4.32 | 6.18 | 7.7 | 4.22 | 8.33 | 3.35 | 63 | 27 |  |  |
| O=C(Nc1ccccc1C(F)(F)F)c1ccc2ccccc2n1 |  |  |  | > 90 |  |  |  |  |  |  |
| O=C(Nc1ccc(O)cc1)c1ccc2ccccc2n1 |  |  |  | 102 |  |  |  |  |  |  |
| O=C(Nc1ccccc1O)C1CCc2ccccc2N1C(=O)c1ccc(Cl)cc1 (stereo not given) | 25.1 | 13.4 | 20.2 | 19.2 | 19.6 | 19.6 | 82 | 20 |  |  |
| CCC(=O)N1c2ccccc2CCC1C(=O)Nc1ccccc1O (stereo not given) | > 90 | > 90 | > 90 | > 90 | > 90 | > 90 | 31 |  |  |  |
| O=C(Nc1ccccc1C(F)(F)F)C1CCc2ccccc2N1C(=O)c1ccccc1Cl (stereo not given) | 5.14 | 2.73 | 4.22 | 2.15 | 3.9 | 2.53 | 82 | 0.9 | 58 | 41 |
| CCCC(=O)N1c2ccccc2CCC1C(=O)Nc1cc(C(F)(F)F)cc(C(F)(F)F)c1 (stereo not given) | 18.6 | 14.4 | 21.9 | 15 | 13.9 | 15.2 | 88 | 20 |  |  |
| O=C(Nc1ccccc1O)C1CCc2ccccc2N1C(=O)c1cccc(Cl)c1 (stereo not given) | 23.3 | 11 | 23.1 | 11.6 | 17.2 | 10.6 | 58 | 78 |  |  |
| O=C(Nc1cc(C(F)(F)F)cc(C(F)(F)F)c1)C1CCc2ccccc2N1C(=O)c1ccccc1 (stereo not given) | 3.5 | 1.68 | 3.54 | 2.13 | 2.92 | 2.43 | 66 | 29 |  |  |
| O=C(Nc1ccccc1C(F)(F)F)C1CCc2ccccc2N1C(=O)c1ccccc1 (stereo not given) | 5.56 | 8.12 | 6.5 | 6.34 | 8.09 | 5.29 | 44 |  |  |  |
| CC(=O)N1c2ccccc2CCC1C(=O)Nc1ccccc1O (stereo not given) | 70.7 | 49.7 | 54.5 | 65.7 | 50.7 | 89.6 | 19 |  |  |  |
| CCC(=O)N1c2ccccc2CCC1C(=O)Nc1ccccc1C(F)(F)F (stereo not given) | > 80 | > 80 | > 80 | > 80 | > 80 | > 80 | 43 |  |  |  |
| O=C(Nc1ccccc1C(F)(F)F)C1CCc2ccccc2N1 (stereo not given) | 53.3 | 39.3 | 40.4 | 56.8 | 57.6 | 45.5 | > 100 | 26 |  |  |
